Laboratory results as given in ChEMBL document CHEMBL5236607, “Membrane-Active Cyclic Amphiphilic Peptides: Broad-Spectrum Antibacterial Activity Alone and in Combination with Antibiotics” (J Med Chem, 2022).
Peptide text beside a SMILES is read from it.

What was measured:
Type in all cases: functional
[1] = system: Staphylococcus aureus; assay: Synergistic antibacterial activity against methicillin resistant Staphylococcus aureus ATCC BAA-1556 fractional inhibitory concentration index incubated for 24 hrs in presence of Ciprofloxacin by checkerboard assay
In short: (§1)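 Checkerboard assay. Inoculum from an LB overnight culture at 0.5 McFarland, diluted 1/150 in MH media. […] Incubated 37 °C for 24 h. FICI = MIC combination/MIC alone summed over both agents. Triplicate.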

[2] = system: Escherichia coli; assay: Synergistic antibacterial activity against Escherichia coli ATCC 25922 fractional inhibitory concentration incubated for 24 hrs in presence of kanamycin by checkerboard assay
In short: (§2)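 Checkerboard assay in MH broth. Inoculum from an LB overnight culture set to 0.5 McFarland and diluted 1/150. […] Each agent was also titrated alone. Incubation 24 h at 37 °C. FIC = combination MIC/individual MIC; FICI = sum of the FICs. Triplicate.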

[3] = system: Staphylococcus aureus; assay: Synergistic antibacterial activity against methicillin resistant Staphylococcus aureus ATCC BAA-1556 assessed as fractional inhibitory concentration incubated for 24 hrs in presence of tetracycline by checkerboard assay; in short: as §1
[4] = system: Staphylococcus aureus; assay: Synergistic antibacterial activity against methicillin resistant Staphylococcus aureus ATCC BAA-1556 incubated for 24 hrs in presence of tobramycin by checkerboard assay; in short: as §1
[5] = system: Klebsiella pneumoniae; assay: Synergistic antibacterial activity against Klebsiella pneumoniae ATCC BAA-1705 fractional inhibitory concentration incubated for 24 hrs in presence of kanamycin by checkerboard assay; in short: as §2
[6] = system: Klebsiella pneumoniae; assay: Synergistic antibacterial activity against Klebsiella pneumoniae ATCC BAA-1705 fractional inhibitory concentration index incubated for 24 hrs in presence of levofloxacin by checkerboard assay; in short: as §2
[7] = system: Klebsiella pneumoniae; assay: Synergistic antibacterial activity against Klebsiella pneumoniae ATCC BAA-1705 fractional inhibitory concentration index incubated for 24 hrs in presence of daptomycin by checkerboard assay; in short: as §2
[8] = system: Klebsiella pneumoniae; assay: Synergistic antibacterial activity against Klebsiella pneumoniae ATCC BAA-1705 fractional inhibitory concentration incubated for 24 hrs in presence of levofloxacin by checkerboard assay; in short: as §2
[9] = system: Klebsiella pneumoniae; assay: Synergistic antibacterial activity against Klebsiella pneumoniae ATCC BAA-1705 fractional inhibitory concentration index incubated for 24 hrs in presence of polymyxin B by checkerboard assay
[10] = system: Staphylococcus aureus; assay: Synergistic antibacterial activity against methicillin resistant Staphylococcus aureus ATCC BAA-1556 incubated for 24 hrs in presence of tetracycline by checkerboard assay; in short: as §1
[11] = system: Pseudomonas aeruginosa; assay: Synergistic antibacterial activity against Pseudomonas aeruginosa ATCC […] incubated for 24 hrs in presence of meropenem by checkerboard assay
[12] = system: Klebsiella pneumoniae; assay: Synergistic antibacterial activity against Klebsiella pneumoniae ATCC BAA-1705 assessed as fractional inhibitory concentration incubated for 24 hrs in presence of tetracycline by checkerboard assay; in short: as §2
[13] = system: Klebsiella pneumoniae; assay: Synergistic antibacterial activity against Klebsiella pneumoniae ATCC BAA-1705 fractional inhibitory concentration incubated for 24 hrs in presence of clindamycin by checkerboard assay; in short: as §2
[14] = system: Klebsiella pneumoniae; assay: Synergistic antibacterial activity against Klebsiella pneumoniae ATCC BAA-1705 fractional inhibitory concentration incubated for 24 hrs in presence of Ciprofloxacin by checkerboard assay; in short: as §2
[15] = system: Pseudomonas aeruginosa; assay: Synergistic antibacterial activity against Pseudomonas aeruginosa ATCC […] fractional inhibitory concentration incubated for 24 hrs in presence of kanamycin by checkerboard assay; in short: as §1
[16] = system: Escherichia coli; assay: Synergistic antibacterial activity against Escherichia coli ATCC 25922 assessed as fractional inhibitory concentration index incubated for 24 hrs in presence of tetracycline by checkerboard assay; in short: as §2
[17] = system: Escherichia coli; assay: Synergistic antibacterial activity against Escherichia coli ATCC 25922 fractional inhibitory concentration index incubated for 24 hrs in presence of levofloxacin by checkerboard assay; in short: as §2
[18] = system: Klebsiella pneumoniae; assay: Synergistic antibacterial activity against Klebsiella pneumoniae ATCC BAA-1705 incubated for 24 hrs in presence of polymyxin B by checkerboard assay
[19] = system: Pseudomonas aeruginosa; assay: Synergistic antibacterial activity against Pseudomonas aeruginosa ATCC […] fractional inhibitory concentration incubated for 24 hrs in presence of meropenem by checkerboard assay
[20] = system: Staphylococcus aureus; assay: Synergistic antibacterial activity against methicillin resistant Staphylococcus aureus ATCC BAA-1556 assessed as fractional inhibitory concentration incubated for 24 hrs in presence of clindamycin by checkerboard assay; in short: as §1
[21] = system: Klebsiella pneumoniae; assay: Synergistic antibacterial activity against Klebsiella pneumoniae ATCC BAA-1705 fractional inhibitory concentration index incubated for 24 hrs in presence of Ciprofloxacin by checkerboard assay; in short: as §2
[22] = system: Escherichia coli; assay: Synergistic antibacterial activity against Escherichia coli ATCC 25922 fractional inhibitory concentration incubated for 24 hrs in presence of vancomycin by checkerboard assay; in short: as §2
[23] = system: Pseudomonas aeruginosa; assay: Synergistic antibacterial activity against Pseudomonas aeruginosa ATCC […] fractional inhibitory concentration index incubated for 24 hrs in presence of meropenem by checkerboard assay
[24] = system: Escherichia coli; assay: Synergistic antibacterial activity against Escherichia coli ATCC 25922 incubated for 24 hrs in presence of tetracycline by checkerboard assay; in short: as §2
[25] = system: Pseudomonas aeruginosa; assay: Synergistic antibacterial activity against Pseudomonas aeruginosa ATCC […] fractional inhibitory concentration index incubated for 24 hrs in presence of Ciprofloxacin by checkerboard assay
[26] = system: Pseudomonas aeruginosa; assay: Synergistic antibacterial activity against Pseudomonas aeruginosa ATCC […] incubated for 24 hrs in presence of levofloxacin by checkerboard assay
[27] = system: Staphylococcus aureus; assay: Synergistic antibacterial activity against methicillin resistant Staphylococcus aureus ATCC BAA-1556 fractional inhibitory concentration incubated for 24 hrs in presence of vancomycin by checkerboard assay; in short: as §1
[28] = system: Klebsiella pneumoniae; assay: Synergistic antibacterial activity against Klebsiella pneumoniae ATCC BAA-1705 fractional inhibitory concentration index incubated for 24 hrs in presence of clindamycin by checkerboard assay; in short: as §2
[29] = system: Staphylococcus aureus; assay: Synergistic antibacterial activity against methicillin resistant Staphylococcus aureus ATCC BAA-1556 fractional inhibitory concentration index incubated for 24 hrs in presence of vancomycin by checkerboard assay; in short: as §1
[30] = system: Staphylococcus aureus; assay: Synergistic antibacterial activity against methicillin resistant Staphylococcus aureus ATCC BAA-1556 assessed as fractional inhibitory concentration index incubated for 24 hrs in presence of clindamycin by checkerboard assay; in short: as §1
[31] = system: Escherichia coli; assay: Synergistic antibacterial activity against Escherichia coli ATCC 25922 fractional inhibitory concentration incubated for 24 hrs in presence of polymyxin B by checkerboard assay; in short: as §2
[32] = system: Klebsiella pneumoniae; assay: Synergistic antibacterial activity against Klebsiella pneumoniae ATCC BAA-1705 assessed as fractional inhibitory concentration incubated for 24 hrs in presence of tobramycin by checkerboard assay; in short: as §2
[33] = system: Pseudomonas aeruginosa; assay: Synergistic antibacterial activity against Pseudomonas aeruginosa ATCC […] incubated for 24 hrs in presence of Ciprofloxacin by checkerboard assay
[34] = system: Klebsiella pneumoniae; assay: Synergistic antibacterial activity against Klebsiella pneumoniae ATCC BAA-1705 assessed as fractional inhibitory concentration index incubated for 24 hrs in presence of tobramycin by checkerboard assay; in short: as §2
[35] = system: Escherichia coli; assay: Synergistic antibacterial activity against Escherichia coli ATCC 25922 fractional inhibitory concentration incubated for 24 hrs in presence of levofloxacin by checkerboard assay; in short: as §2
[36] = system: Klebsiella pneumoniae; assay: Synergistic antibacterial activity against Klebsiella pneumoniae ATCC BAA-1705 fractional inhibitory concentration incubated for 24 hrs in presence of daptomycin by checkerboard assay; in short: as §2
[37] = system: Pseudomonas aeruginosa; assay: Synergistic antibacterial activity against Pseudomonas aeruginosa ATCC […] fractional inhibitory concentration incubated for 24 hrs in presence of metronidazole by checkerboard assay

Structure (SMILES) | fractional inhibitory concentration index (FICI) [1] | FIC [2] | FIC [3] | MIC [4] [µg/mL] | FIC [5] | fractional inhibitory concentration index (FICI) [6] | fractional inhibitory concentration index (FICI) [7] | FIC [8] | fractional inhibitory concentration index (FICI) [9] | MIC [10] [µg/mL] | MIC [11] [µg/mL] | FIC [12] | FIC [13] | FIC [14] | FIC [15] | fractional inhibitory concentration index (FICI) [16] | fractional inhibitory concentration index (FICI) [17] | MIC [18] [µg/mL] | FIC [19] | FIC [20] | also measured
N=C(N)NCCC[C@@H]1NC(=O)[C@H](CCCNC(=N)N)NC(=O)[C@H](CCCNC(=N)N)NC(=O)[C@H](CCCNC(=N)N)NC(=O)[C@H](Cc2c[nH]c3ccccc23)NC(=O)[C@H](Cc2c[nH]c3ccccc23)NC(=O)[C@H](Cc2c[nH]c3ccccc23)NC(=O)[C@H](Cc2c[nH]c3ccccc23)NC(=O)[C@H](CCCNC(=N)N)NC(=O)[C@H](CCCNC(=N)N)NC1=O (cyclo(RRRRRRWWWW)) | 0.75 | 0.125 | 0.25 | 0.0625 | 0.25 | 0.375 | 0.375 | 0.125 | 0.281 | 0.0625 | 0.25 | 0.125 | 0.016 | 0.0625 | 0.0156 | 0.313 | 0.375 | 0.031 | 0.25 | 0.248 | fractional inhibitory concentration index (FICI) [21]: 0.313; FIC [22]: 0.063; fractional inhibitory concentration index (FICI) [23]: 0.5; MIC [24]: 0.5 µg/mL; fractional inhibitory concentration index (FICI) [25]: 0.5; MIC [26]: 0.125 µg/mL; FIC [27]: 0.25; fractional inhibitory concentration index (FICI) [28]: 0.266; fractional inhibitory concentration index (FICI) [29]: 0.5; fractional inhibitory concentration index (FICI) [30]: 0.498; FIC [31]: 0.063; FIC [32]: 0.25; MIC [33]: 0.125 µg/mL; fractional inhibitory concentration index (FICI) [34]: 0.5; FIC [35]: 0.125; FIC [36]: 0.125; FIC [37]: 0.125
N=C(N)NCCC[C@@H]1NC(=O)[C@H](CCCNC(=N)N)NC(=O)[C@H](CCCNC(=N)N)NC(=O)[C@H](Cc2c[nH]c3ccccc23)NC(=O)[C@H](Cc2c[nH]c3ccccc23)NC(=O)[C@H](Cc2c[nH]c3ccccc23)NC(=O)[C@H](Cc2c[nH]c3ccccc23)NC(=O)[C@H](CCCNC(=N)N)NC(=O)[C@H](CCCNC(=N)N)NC1=O | 0.625 | 0.25 | 0.25 | 0.125 | 0.125 | 0.375 | 0.516 | 0.125 | 0.375 | 0.0625 | 0.125 | 0.125 | 0.0039 | 0.0625 | 0.0313 | 0.375 | 0.375 | 0.125 | 0.125 | 0.249 | fractional inhibitory concentration index (FICI) [21]: 0.313; FIC [22]: 0.0313; fractional inhibitory concentration index (FICI) [23]: 0.375; MIC [24]: 1 µg/mL; fractional inhibitory concentration index (FICI) [25]: 0.5; MIC [26]: 0.125 µg/mL; FIC [27]: 0.5; fractional inhibitory concentration index (FICI) [28]: 0.254; fractional inhibitory concentration index (FICI) [29]: 0.75; fractional inhibitory concentration index (FICI) [30]: 0.499; FIC [31]: 0.125; FIC [32]: 0.125; MIC [33]: 0.125 µg/mL; fractional inhibitory concentration index (FICI) [34]: 0.375; FIC [35]: 0.125; FIC [36]: 0.0156; FIC [37]: 0.25
